ChEMBL document CHEMBL1811832, “Transformation of isosteviol lactam by fungi and the suppressive effects of its transformed products on LPS-induced iNOS expression in macrophages” (2011)

System: RAW264.7
Assay: Antiinflammatory activity against mouse RAW264.7 cells assessed as inhibition of LPS-induced iNOS mRNA expression at 10 uM after 24 hrs by RT-PCR relative to control
Format: functional
Procedure, shortened: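 Murine RAW 264.7 macrophages stimulated with LPS 100 ng/mL for 4 h, then treated with compound at 10 μM for 24 h with LPS still present; dexamethasone as reference. Total RNA extracted with TRIzol, oligo(dT)-primed cDNA, real-time PCR (50 cycles, dissociation-curve check). iNOS mRNA expressed as fold relative to LPS-only cells; mean ± SEM, n = 3, paired two-tailed t-test.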

| SMILES | fold change (FC) |
| --- | --- |
| C[C@@]12CC[C@H]3[C@]4(C)CCC[C@@](C)(C(=O)O)[C@H]4C[C@H](O)[C@]3(CC(=O)N1)C2 | 0.61 |
| C[C@@]12CCC[C@@](C)(C(=O)O)[C@H]1CC[C@]13CC(=O)N[C@](C)(C1)[C@@H](O)C[C@H]32 | 0.13 |
| C[C@]12CC[C@H]3[C@]4(C)CCC[C@@](C)(C(=O)O)[C@H]4CC[C@@]3(C1)[C@H](Cl)C(=O)N2 | 0.85 |
| CC1=C[C@@]2(CC#N)[C@@H](O)C[C@H]3[C@@](C)(CCC[C@@]3(C)C(=O)O)[C@@H]2CC1 | 0.12 |
| CC1=C[C@@]2(CC#N)CC[C@H]3[C@](C)([C@@H]2CC1)[C@@H](O)CC[C@@]3(C)C(=O)O | 0.43 |
| C=C1C[C@@]2(CC#N)CC[C@H]3[C@@](C)(CCC[C@@]3(C)C(=O)O)[C@@H]2C[C@H]1Cl | 0.3 |
| CCO[C@@H]1C[C@@H]2[C@@](CC#N)(C=C1C)CC[C@H]1[C@@]2(C)CCC[C@@]1(C)C(=O)O | 0.21 |
| CO[C@H]1C[C@@H]2[C@@](CC#N)(C=C1C)CC[C@H]1[C@@]2(C)CCC[C@@]1(C)C(=O)O | 0.2 |
| CC1=CC[C@@H]2[C@](CC#N)(CC[C@H]3[C@@]2(C)CCC[C@@]3(C)C(=O)OCCO)C1 | 0.5 |
| CC1=C[C@@]2(CC#N)CC[C@H]3[C@@](C)(CCC[C@@]3(C)C(=O)O)[C@@H]2CC1 | 0.48 |
| CC1=CC[C@@H]2[C@](CC#N)(CC[C@H]3[C@@]2(C)CCC[C@@]3(C)C(=O)O)C1 | 0.63 |
| C[C@@H]1C[C@H]2[C@@H]3CCC4=CC(=O)C=C[C@]4(C)[C@@]3(F)[C@@H](O)C[C@]2(C)[C@@]1(O)C(=O)CO [DEXAMETHASONE] | 0.16 |
| C[C@@]12CC[C@@H]3[C@@](CC[C@H]4[C@@]3(C)CCC[C@@]4(C)C(=O)O)(CC(=O)N1)C2 [ISOSTEVIOL LACTAM] | 0.15 |
| C[C@@]12CC[C@@H]3[C@@](CC[C@H]4[C@@]3(C)CCC[C@@]4(C)C(=O)O)(C/C1=N\O)C2 [ISOSTEVIOL OXIME] | 0.15 |
| C[C@@]12CC[C@@H]3[C@@](CC[C@H]4[C@@]3(C)CCC[C@@]4(C)C(=O)O)(CC1=O)C2 [ISOSTEVIOL] | 0.29 |
